Reference: ChEMBL document CHEMBL1140293, “Irreversible inactivation of trypanothione reductase by unsaturated Mannich bases: a divinyl ketone as key intermediate” (J Med Chem, 2005)
Calls of active or inactive are those of the source. No cut-off for these calls is given here.

Assays:
[1] = target: Trypanothione reductase (Trypanosoma cruzi) (UniProt P28593); assay: Inhibition of reduced Trypanosoma cruzei trypanothione reductase at freshly prepared 100 uM
Procedure, shortened: (§1)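 Recombinant T. cruzi TR (0.5 μM) preincubated at 25 °C with inhibitor, with or without 200 μM NADPH, in 40 mM HEPES, 1 mM EDTA, pH 7.5; 5 μL aliquots taken over time into standard assay (100 μM NADPH, 110 μM TS2, A340 decrease). Inhibitor from fresh or stored DMSO stock (stored at 4 °C); half-time at 100 μM. Controls: enzyme+NADPH+DMSO, enzyme+inhibitor without NADPH.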

[2] = Cytotoxicity against human KB cells by Alamar blue assay; assay type: cell-based; details: read-out: ED50 (the source's name)
Procedure, shortened: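 Human oral pharyngeal carcinoma KB cells; Alamar Blue read-out with podophyllotoxin positive control; ED50 calculated relative to blanks and untreated controls.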

[3] = system: Plasmodium falciparum; assay: Antiparasitic activity against chloroquine-sensitive Plasmodium falciparum 3D7 in erythrocytes; assay type: functional; details: read-out: ED50 (the source's name)
[4] = system: Leishmania donovani; assay: Antiparasitic activity against Leishmania donovani MHOM/ET/67/HU3 intracellular amastigotes; assay type: functional; details: read-out: ED50 (the source's name)
[5] = system: Trypanosoma brucei rhodesiense; assay: Antiparasitic activity against Trypanosoma brucei rhodesiense STIB900 blood stream form; assay type: functional; details: read-out: ED50 (the source's name)
Procedure, shortened: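 Bloodstream-form parasites treated for 3 days; viability by tetrazolium salt colorimetric assay with pentamidine isethionate reference; ED50 derived by sigmoidal regression.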

[6] = system: Trypanosoma cruzi; assay: Antiparasitic activity against Trypanosoma cruzi MHOM/CL/00/Tulahuan-LacZ intracellular amastigotes; assay type: functional; details: read-out: ED50 (the source's name)
[7] = Inhibition of Plasmodium falciparum thioredoxin reductase in presence of 34 uM thioredoxin 2 substrate
Procedure, shortened: (§2)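 Direct assay at 25 °C, NADPH oxidation at 340 nm, 100 μM NADPH, 1% DMSO; six to eight inhibitor levels 0–100 μM, duplicate. TR: 100 μM TS2, 100 mM phosphate pH 7.0. GR (human): 500 or 50 μM GSSG, 100 mM potassium phosphate pH 7.0, 200 mM KCl. P. falciparum TrxR: 34 μM D. melanogaster thioredoxin-2, 100 mM phosphate pH 7.4, 2 mM EDTA.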

[8] = Inhibition of Plasmodium falciparum thioredoxin reductase after 5 min pre-incubation with NADPH in presence of 34 uM thioredoxin 2 substrate
Procedure, shortened: (§3)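 Enzyme (T. cruzi TR, human GR or P. falciparum TrxR) preincubated 5 min at 25 °C with 160 μM NADPH and 0–20 μM inhibitor, 2% DMSO, 50 μL; 5 μL aliquot into respective standard assay with substrate at 5× Km (100 μM TS2, 500 μM GSSG, 34 μM thioredoxin-2), residual activity at 340 nm.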

[9] = Toxicity in macrophages at >=156 uM; assay type: cell-based; details: human, macrophage
[10] = target: T1, Trypanothione reductase (Trypanosoma cruzi, UniProt P28593); assay: Inhibition of Trypanosoma cruzi trypanothione reductase in presence of 100 uM TS2 substrate; procedure, shortened: as §2
T1 sequence (P28593 whole entry): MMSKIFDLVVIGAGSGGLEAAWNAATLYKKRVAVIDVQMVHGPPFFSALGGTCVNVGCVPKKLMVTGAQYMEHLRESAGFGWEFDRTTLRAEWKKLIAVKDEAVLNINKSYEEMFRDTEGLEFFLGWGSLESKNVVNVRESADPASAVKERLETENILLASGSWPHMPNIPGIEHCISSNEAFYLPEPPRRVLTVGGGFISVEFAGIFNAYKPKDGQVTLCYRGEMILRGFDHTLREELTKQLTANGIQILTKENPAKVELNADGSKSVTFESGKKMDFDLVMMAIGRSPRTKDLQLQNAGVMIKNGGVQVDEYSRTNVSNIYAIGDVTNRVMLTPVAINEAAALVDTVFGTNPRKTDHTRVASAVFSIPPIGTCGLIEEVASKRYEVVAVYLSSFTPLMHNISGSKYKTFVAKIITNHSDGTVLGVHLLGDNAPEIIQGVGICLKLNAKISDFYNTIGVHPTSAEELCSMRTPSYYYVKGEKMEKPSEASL

[11] = target: T1, Trypanothione reductase; assay: Inhibition of Trypanosoma cruzi trypanothione reductase after 5 mins pre-incubation with NADPH in presence of 100 uM TS2 substrate; procedure, shortened: as §3
[12] = target: T2, Glutathione reductase, mitochondrial (Homo sapiens, UniProt P00390); assay: Inhibition of human glutathione reductase in presence of 500 uM GSSG substrate; procedure, shortened: as §2
T2 sequence (P00390 whole entry): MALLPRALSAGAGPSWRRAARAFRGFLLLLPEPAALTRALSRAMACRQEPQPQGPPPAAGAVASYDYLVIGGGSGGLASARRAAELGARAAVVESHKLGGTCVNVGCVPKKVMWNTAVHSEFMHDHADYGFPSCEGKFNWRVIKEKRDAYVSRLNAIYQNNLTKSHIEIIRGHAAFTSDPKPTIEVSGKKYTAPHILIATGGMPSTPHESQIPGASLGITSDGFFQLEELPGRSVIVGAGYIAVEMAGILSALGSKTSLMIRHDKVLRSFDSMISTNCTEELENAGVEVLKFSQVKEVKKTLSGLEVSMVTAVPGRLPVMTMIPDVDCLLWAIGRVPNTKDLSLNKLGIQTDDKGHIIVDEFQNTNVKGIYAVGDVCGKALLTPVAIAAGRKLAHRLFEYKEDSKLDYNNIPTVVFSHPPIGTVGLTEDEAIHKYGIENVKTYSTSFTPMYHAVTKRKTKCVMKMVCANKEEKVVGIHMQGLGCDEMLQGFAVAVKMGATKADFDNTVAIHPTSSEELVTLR

[13] = target: T2, Glutathione reductase, mitochondrial; assay: Inhibition of human glutathione reductase in presence of 50 uM GSSG substrate; procedure, shortened: as §2
[14] = target: T2, Glutathione reductase, mitochondrial; assay: Inhibition of human glutathione reductase after 5 mins pre-incubation with NADPH in presence of 500 uM GSSG substrate; procedure, shortened: as §3
[15] = target: Trypanothione reductase (Trypanosoma cruzi) (UniProt P28593); assay: Inactivation of Trypanosoma cruzei trypanothione reductase at 200 uM; procedure, shortened: as §1
[16] = target: Trypanothione reductase (Trypanosoma cruzi) (UniProt P28593); assay: Inhibition of Trypanosoma cruzei reduced trypanothione reductase at 100 uM; procedure, shortened: as §1
[17] = target: Trypanothione reductase (Trypanosoma cruzi) (UniProt P28593); assay: Inhibition of Trypanosoma cruzei reduced trypanothione reductase at 5 uM freshly prepared compound within less than 5 mins; procedure, shortened: as §1
[18] = target: Trypanothione reductase (Trypanosoma cruzi) (UniProt P28593); assay: Inhibition of Trypanosoma cruzei trypanothione reductase at 5 uM stored compound within 5 mins; procedure, shortened: as §1
[19] = target: Trypanothione reductase (Trypanosoma cruzi) (UniProt P28593); assay: Inactivation of Trypanosoma cruzei reduced trypanothione reductase at 100 uM freshly prepared compound; set-up: scale not given: the % may be the effect or the level left; procedure, shortened: as §1
[20] = target: Trypanothione reductase (Trypanosoma cruzi) (UniProt P28593); assay: Inactivation of Trypanosoma cruzei reduced trypanothione reductase at 100 uM stored compound; set-up: scale not given: the % may be the effect or the level left; procedure, shortened: as §1

Trypanothione reductase (Trypanosoma cruzi), sequence (P28593 whole entry, looked up): as the sequence (P28593 whole entry) above

T1/2 [1] | EC50 [3] | EC50 [4] | EC50 [5] | EC50 [6] | SMILES | CC50 [2] | further results
2 min |  |  |  |  | O=C(/C=C/c1ccccc1Cl)CCN1CCOCC1 |  | 
 |  |  |  |  | COc1cc([C@@H]2c3cc4c(cc3[C@H](O)[C@H]3COC(=O)[C@H]23)OCO4)cc(OC)c1OC [PODOFILOX] | 0.07 µM | 
 | 0.0058 µM |  |  |  | CCN(CC)CCCC(C)Nc1ccnc2cc(Cl)ccc12 (centres undefined) [CHLOROQUINE] |  | 
 |  | 28.9 µM | 0.1 nM | 4.2 µM | N=C(N)c1ccc(OCCCCCOc2ccc(C(=N)N)cc2)cc1 [PENTAMIDINE] |  | 
< 0.75 min | 46.7 µM | 68 µM | 1900 nM | 12.5 µM | C=CC(=O)/C=C/c1ccccc1Cl | 1230 µM | IC50 [7]: 3.7 µM; IC50 [8]: 400 nM; Activity [9]: Toxic; IC50 [10]: 8 µM; IC50 [11]: 2000 nM; IC50 [12]: 190 µM; IC50 [13]: 18.5 µM; IC50 [14]: 5 µM
 |  |  |  |  | CN(C)CC(C)(C)C(=O)/C=C/c1ccccc1Cl |  | Activity [15]: inactive
 |  |  |  |  | O=C1C=CC(c2ccccc2Cl)C1 (centres undefined) |  | Activity [16]: inactive
7.5 min | 16.2 µM | 13 µM | 800 nM | 11.8 µM | O=C(/C=C/c1ccccc1Cl)CCN1CCCCC1 | 7.3 µM | 
8.6 min | 27 µM | 41.6 µM | 1800 nM | 8.7 µM | CN(C)CCC(=O)/C=C/c1ccccc1Cl | 14.2 µM | inhibition [17]: 30%; inhibition [18]: 70%; Activity [19]: > 99%; Activity [20]: > 99%
 |  |  |  | 4.2 µM | O=C(Cn1ccnc1[N+](=O)[O-])NCc1ccccc1 [BENZNIDAZOLE] |  | 
